Measured values published in ChEMBL document CHEMBL1671797, “Lipophilic derivatives of leu-enkephalinamide: in vitro permeability, stability and in vivo nasal delivery” (Bioorg Med Chem, 2011).
Non-standard residues stand in square brackets, D forms with d. Residues, ends and D or L forms follow the SMILES beside them. Gly(decyl) = CCCCCCCCCC[C@H](N)C(=O)O; Aoc(2) = CCCCCC[C@H](N)C(=O)O

Experiments:
[1] = Drug level in Sprague-Dawley rat brain at 1 mg/kg, intranasal after 10 mins by LC-MS/MS analysis; type: ADME, organism-based; set-up: dose 1 mg/kg; conditions: inhaled or intranasal, read-out: Drug uptake
Procedure, shortened: (§1)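 Male Sprague–Dawley rats (450–530 g, n = 4; 2 PBS controls) under xylazine/tiletamine–zolazepam anaesthesia. Dose given as 50 µL suspension in PBS pH 7.4 through a tube inserted 15 mm into the nasal cavity. CO2 euthanasia at 10 min. Tissues and blood homogenised or diluted in cold PBS, sonicated, acetonitrile-precipitated. Quantified against standards made in brain-homogenate matrix.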

[2] = Apparent permeability across human Caco2 cells by LC-MS/MS analysis; type: ADME, cell-based; conditions: Caco-2
Procedure, shortened: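 Caco-2 cells (passage 25–35, DMEM with 10% FBS, 1% NEAA) grown 21–28 days on 0.4 µm polycarbonate Transwell inserts; TEER 2.5–5 kΩ/cm2 before use. Rinsed with EDTA/DPBS then HBSS/25 mM HEPES pH 7.4, equilibrated 30 min at 37 °C. 200 µM apical dose; basolateral sampling at 30, 90, 120, 150 min. Papp from steady-state flux; 4 wells/experiment, ≥3 experiments; 14C mannitol control.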

Plasma [3] = assay: Stability of the compound in human plasma assessed as degradation by HPLC analysis; type: ADME, cell-free
Procedure, shortened: (§2)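 Compound at 1 mg/mL in PBS mixed 1:1 with human plasma from healthy volunteers at 37 °C. Aliquots taken at set times, put on ice, proteins precipitated with acetonitrile, spun 10,000 rpm 10 min. Supernatant run on C18 RP-HPLC (water/acetonitrile/TFA gradient), detection at 214 nm. Percent of initial peptide remaining plotted against time.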

[4] = Stability of the compound in human plasma assessed as half life by HPLC analysis; type: ADME, cell-free; procedure, shortened: as §2
[5] = Drug level in Sprague-Dawley rat olfactory bulb at 1 mg/kg, intranasal after 10 mins by LC-MS/MS analysis; type: ADME, organism-based; set-up: dose 1 mg/kg; conditions: inhaled or intranasal, read-out: Drug uptake; procedure, shortened: as §1
[6] = Drug level in Sprague-Dawley rat blood at 1 mg/kg, intranasal after 10 mins by LC-MS/MS analysis; type: ADME, organism-based; set-up: dose 1 mg/kg; conditions: whole blood, inhaled or intranasal; procedure, shortened: as §1
[7] = Stability of the compound in human Caco2 cell homogenate assessed as half life by LC-MS/MS analysis; type: ADME, Colon; conditions: Caco-2 cell homogenate
Procedure, shortened: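 Confluent Caco-2 cells (21–28 days) rinsed, sonicated, spun 2000 rpm 5 min; supernatant adjusted to 0.5 mg/mL protein. Homogenate mixed 1:1 with 200 µM compound in HBSS/HEPES. Sampled at 5–120 min, quenched with TFA-acidified water (pH 1–2). Endomorphin-1 run as enzyme-activity control. t1/2 by one-phase decay fit; 4 wells, ≥3 independent experiments.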

Plasma [8] = assay: Stability of the compound in human plasma by HPLC analysis; type: ADME, cell-free; procedure, shortened: as §2

| Structure (SMILES) | Papp [2] [×10⁻⁶ cm/s] | half-life [7] [min] | also measured |
| --- | --- | --- | --- |
| CCCCCC[C@H](N)C(=O)N[C@@H](Cc1ccc(O)cc1)C(=O)NCC(=O)NCC(=O)N[C@@H](Cc1ccccc1)C(=O)N[C@@H](CC(C)C)C(N)=O | 2.51 | 31.7 | concentration at 10 min [1]: 13.5 nM; Stability (Plasma [3]): Unstable; half-life [4]: 8.9 min; concentration at 10 min [5]: 59 nM; concentration at 10 min [6]: 6.53 nM |
| CCCCCC[C@@H](N)C(=O)N[C@@H](Cc1ccc(O)cc1)C(=O)NCC(=O)NCC(=O)N[C@@H](Cc1ccccc1)C(=O)N[C@@H](CC(C)C)C(N)=O |  |  | Stability (Plasma [8]): Stable |
| CCCCCC[C@H](NC(=O)[C@H](CC(C)C)NC(=O)[C@H](Cc1ccccc1)NC(=O)CNC(=O)CNC(=O)[C@H](Cc1ccc(O)cc1)NC(C)=O)C(N)=O (Ac-YGGFL[Aoc(2)]-NH2) | 0.763 | 13.8 |  |
| CCCCCCCCCC[C@H](NC(=O)[C@H](CC(C)C)NC(=O)[C@H](Cc1ccccc1)NC(=O)CNC(=O)CNC(=O)[C@H](Cc1ccc(O)cc1)NC(C)=O)C(N)=O (Ac-YGGFL[Gly(decyl)]-NH2) |  | 18.4 |  |
| CCCCCC[C@H](NC(C)=O)C(=O)N[C@@H](Cc1ccc(O)cc1)C(=O)NCC(=O)NCC(=O)N[C@@H](Cc1ccccc1)C(=O)N[C@@H](CC(C)C)C(N)=O (Ac-[Aoc(2)]YGGFL-NH2) | 1.06 | 83 |  |
| CCCCCCCCCC[C@H](NC(C)=O)C(=O)N[C@@H](Cc1ccc(O)cc1)C(=O)NCC(=O)NCC(=O)N[C@@H](Cc1ccccc1)C(=O)N[C@@H](CC(C)C)C(N)=O (Ac-[Gly(decyl)]YGGFL-NH2) |  | 27 |  |
| CCCCCC[C@H](NC(=O)[C@H](CC(C)C)NC(=O)[C@H](Cc1ccccc1)NC(=O)CNC(=O)CNC(=O)[C@@H](N)Cc1ccc(O)cc1)C(N)=O (H-YGGFL[Aoc(2)]-NH2) | 0.00477 | 5.4 |  |
| CCCCCCCCCC[C@H](NC(=O)[C@H](CC(C)C)NC(=O)[C@H](Cc1ccccc1)NC(=O)CNC(=O)CNC(=O)[C@@H](N)Cc1ccc(O)cc1)C(N)=O (H-YGGFL[Gly(decyl)]-NH2) |  | 16.4 |  |
| CCCCCCCCCC[C@H](N)C(=O)N[C@@H](Cc1ccc(O)cc1)C(=O)NCC(=O)NCC(=O)N[C@@H](Cc1ccccc1)C(=O)N[C@@H](CC(C)C)C(N)=O (H-[Gly(decyl)]YGGFL-NH2) | 2.43 | 14.7 |  |
| CC(C)C[C@H](NC(=O)[C@H](Cc1ccccc1)NC(=O)CNC(=O)CNC(=O)[C@@H](N)Cc1ccc(O)cc1)C(=O)O [ENKEPHALIN] | 0.31 |  |  |
